From ChEMBL document CHEMBL4390654, “Microwave-assisted solid-phase synthesis of antisense acpP peptide nucleic acid-peptide conjugates active against colistin- and tigecycline-resistant E. coli and K. pneumoniae” (Eur J Med Chem, 2019)

Legend:
Klebsiella pneumoniae [1] = assay: Antibacterial activity against multi-drug resistant Klebsiella pneumoniae NMI 2697/14 assessed as reduction in microbial growth incubated for 20 hrs; format: functional; conditions: NMI 2697/14, 20 h
Summary of the method: (§1)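 Broth microdilution MIC (modified Hancock protocol) in non-binding polystyrene plates. Inoculum ~2 × 10^5 CFU/mL in Mueller-Hinton broth with Mg²⁺ and Ca²⁺ at 4 mg/L each. Compounds dissolved in water, diluted in 0.01% acetic acid/0.2% BSA (final), added as 10× stocks. Covered plates incubated 20 h at 35 °C (± 2 °C) with 220 rpm circular shaking before MIC read.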

Escherichia coli [2] = assay: Antibacterial activity against Escherichia coli ATCC 25922 assessed as reduction in microbial growth incubated for 20 hrs; format: functional; conditions: ATCC 25922, 20 h; summary of the method: as §1
[3] = Ratio of MIC for Escherichia coli ATCC 25922 to MIC for Klebsiella pneumoniae ATCC 13883; format: functional
Escherichia coli [4] = assay: Antibacterial activity against Escherichia coli lacking a functional SbmA assessed as reduction in microbial growth incubated for 20 hrs
Summary of the method: (§2)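 Broth microdilution MIC after a modified Hancock protocol for cationic peptides, in non-binding polystyrene plates. Inoculum ~2 × 10^5 CFU/mL in Mueller-Hinton broth with Mg²⁺ and Ca²⁺ at 4 mg/L each. Compounds dissolved in water, diluted in 0.01% acetic acid, 0.2% BSA (final), added as 10× aliquots. Covered plates incubated 20 h at 35 °C (± 2 °C) with shaking at 220 rpm. MIC read as lowest inhibiting concentration.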

Pseudomonas aeruginosa = assay: Antibacterial activity against Pseudomonas aeruginosa PAO1 assessed as reduction in microbial growth incubated for 20 hrs; format: functional; conditions: PAO1, 20 h; summary of the method: as §2
[5] = Ratio of MIC for Escherichia coli ATCC 25922 to MIC against Escherichia coli NMI 3898/15; format: functional
Escherichia coli [6] = assay: Antibacterial activity against multi-drug resistant Escherichia coli NMI 3548/14 assessed as reduction in microbial growth incubated for 20 hrs; format: functional; conditions: NMI 3548/14, 20 h; summary of the method: as §1
Klebsiella pneumoniae [7] = assay: Antibacterial activity against multi-drug resistant Klebsiella pneumoniae NMI 3081/09 assessed as reduction in microbial growth incubated for 20 hrs; format: functional; conditions: NMI 3081/09, 20 h; summary of the method: as §1
Klebsiella pneumoniae [8] = assay: Antibacterial activity against Klebsiella pneumoniae ATCC 13883 assessed as reduction in microbial growth incubated for 20 hrs; format: functional; conditions: ATCC 13883, 20 h; summary of the method: as §2
Acinetobacter baumannii = assay: Antibacterial activity against Acinetobacter baumannii ATCC 19606 assessed as reduction in microbial growth incubated for 20 hrs; format: functional; conditions: ATCC 19606 = CIP 70.34 = JCM 6841, 20 h; summary of the method: as §2
Escherichia coli [9] = assay: Antibacterial activity against multi-drug resistant Escherichia coli NMI 3898/15 assessed as reduction in microbial growth incubated for 20 hrs; format: functional; conditions: NMI 3898/15, 20 h; summary of the method: as §1
[10] = Hemolytic activity against RBC (unknown origin) at 100 uM; format: ADME, cell-based, Erythrocyte; conditions: red blood cells (erythrocytes); read-out: Activity
Staphylococcus aureus = assay: Antibacterial activity against Staphylococcus aureus ATCC 29213 assessed as reduction in microbial growth incubated for 20 hrs; format: functional; conditions: ATCC 29213, 20 h; summary of the method: as §2

Structure (SMILES): CC[C@H](C)[C@H](NC(=O)[C@@H]1CCCN1C(=O)[C@H](CCCNC(=N)N)NC(=O)[C@@H]1CCCN1C(=O)[C@H](Cc1cnc[nH]1)NC(=O)[C@H](CO)NC(=O)[C@@H](NC(=O)[C@@H]1CCCN1C(=O)[C@H](CCCNC(=N)N)NC(=O)[C@@H]1CCCN1C(=O)[C@H](CO)NC(=O)[C@H](Cc1ccc(O)cc1)NC(=O)[C@@H]1CCCN1C(=O)[C@H](CCCNC(=N)N)NC(=O)[C@@H]1CCCN1C(=O)[C@H](CCCNC(=N)N)NC(=O)CCCCCNC(=O)[C@@H](N)CCCNC(=N)N)[C@@H](C)O)C(=O)N[C@@H](CCCNC(=N)N)C(=O)N[C@H](C(=O)N[C@@H](CSC1CC(=O)N(CCC(=O)NCCOCCOC(=O)N[C@@H](CS)C(=O)N[C@H](C(=O)N[C@@H](CS)C(=O)N[C@@H](C)C(=O)N[C@H](C(=O)N[C@@H](C)C(=O)N[C@@H](CS)C(=O)N[C@H](C(=O)N[C@@H](CS)C(=O)N[C@H](C(N)=O)[C@@H](C)O)[C@@H](C)O)[C@@H](C)O)[C@@H](C)O)C1=O)C(N)=O)C(C)C (stereo partly drawn)
- MIC (Klebsiella pneumoniae [1]): 32 to 64 µg/mL
- MIC (Escherichia coli [2]): 16 µg/mL
- Ratio [3]: 2 to 4
- MIC (Escherichia coli [4]): > 64 µg/mL
- MIC (Pseudomonas aeruginosa): > 64 µg/mL
- Ratio [5]: 2 to 8
- MIC (Escherichia coli [6]): 2 to 8 µg/mL
- MIC (Klebsiella pneumoniae [7]): 64 µg/mL
- MIC (Klebsiella pneumoniae [8]): 4 to 8 µg/mL
- MIC (Acinetobacter baumannii): > 64 µg/mL
- MIC (Escherichia coli [9]): 8 to 32 µg/mL
- hemolysis at 100 µM [10]: < 1%
- MIC (Staphylococcus aureus): > 64 µg/mL
